In ChEMBL document CHEMBL1129568, “Structure-activity relationships of the antimalarial agent artemisinin. 3. Total synthesis of (+)-13-carbaartemisinin and related tetra- and tricyclic structures” (J Med Chem, 1996):
In brackets after ≈: the same amount, converted by molar mass.

Tests used:
Plasmodium falciparum [1] = assay: In vitro antimalarial activity for Plasmodium falciparum W2; assay type: functional, organism-based
Plasmodium falciparum [2] = assay: In vitro antimalarial activity for Plasmodium falciparum D6; assay type: functional, organism-based
Plasmodium falciparum [3] = assay: In vitro antimalarial activity for Plasmodium falciparum W2; Not active; assay type: functional, organism-based
Plasmodium falciparum [4] = assay: In vitro antimalarial activity for Plasmodium falciparum D6; Not active; assay type: functional, organism-based
Plasmodium falciparum [5] = assay: In vitro antimalarial activity against Plasmodium falciparum D6 relative to artemisinin; assay type: functional
Procedure, shortened: (§1)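 Relative potency is the artemisinin IC50 divided by the analog IC50, × 100%, with artemisinin set at 100%. Tested in vitro against P. falciparum D-6 or W-2.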

Plasmodium falciparum [6] = assay: In vitro antimalarial activity against Plasmodium falciparum W-2 relative to artemisinin; assay type: functional; procedure, shortened: as §1
Plasmodium falciparum [7] = assay: In vitro antimalarial activity for Plasmodium falciparum W2 in LDH […] assay; assay type: functional, organism-based
Procedure, shortened: (§2)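 In vitro test against P. falciparum D-6 or W-2 using Makler's parasite lactate dehydrogenase (pLDH) assay, which reads out parasite pLDH enzyme activity. Run at the University of Mississippi.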

Plasmodium falciparum [8] = assay: In vitro antimalarial activity for Plasmodium falciparum D6 in LDH […] assay; assay type: functional, organism-based; procedure, shortened: as §2

| SMILES | IC50 (Plasmodium falciparum [1]) | IC50 (Plasmodium falciparum [2]) | IC50 (Plasmodium falciparum [3]) | IC50 (Plasmodium falciparum [4]) | Relative activity (Plasmodium falciparum [5]) | Relative activity (Plasmodium falciparum [6]) | IC50 (Plasmodium falciparum [7]) | IC50 (Plasmodium falciparum [8]) |
| --- | --- | --- | --- | --- | --- | --- | --- | --- |
| C[C@@H]1CC[C@@H]([C@@H](C)CO)[C@@]23CC[C@@](C)(CC[C@@H]12)OO3 | 1.5 µg/mL (≈ 5.59 µM) | 0.3 µg/mL (≈ 1.12 µM) | – | – | – | – | – | – |
| C[C@@H]1CC[C@@H]([C@@H](C)COCc2ccccc2)[C@@]23C=C[C@@](C)(CC[C@@H]12)OO3 | – | – | Not Active | Not Active | – | – | – | – |
| C[C@@H]1CC[C@@H]([C@@H](C)CO)[C@@]23C=C[C@@](C)(CC[C@@H]12)OO3 | – | 1 µg/mL (≈ 3.75 µM) | Not Active | – | – | – | – | – |
| COC[C@H](C)[C@@H]1CC[C@@H](C)[C@@H]2CC[C@]3(C)CC[C@@]21OO3 | 0.7 µg/mL (≈ 2.48 µM) | 0.31 µg/mL (≈ 1.1 µM) | – | – | – | – | – | – |
| C[C@@H]1CC[C@H]2[C@@H](C)CO[C@H]3C[C@]4(C)CC[C@@H]1[C@@]32OO4 | 0.00078 µg/mL (≈ 0.00293 µM) | 0.00172 µg/mL (≈ 0.00646 µM) | – | – | 53 | 58 | – | – |
| COC[C@H](C)[C@@H]1CC[C@@H](C)[C@@H]2CC[C@]3(C)C=C[C@@]21OO3 | – | 0.92 µg/mL (≈ 3.28 µM) | Not Active | – | – | – | – | – |
| C[C@@H]1CC[C@@H]([C@@H](C)COCc2ccccc2)[C@@]23CC[C@@](C)(CC[C@@H]12)OO3 | 0.66 µg/mL (≈ 1.84 µM) | 0.29 µg/mL (≈ 0.809 µM) | – | – | – | – | – | – |
| C[C@@H]1CC[C@H]2[C@@H](C)CO[C@@H]3C[C@@]4(C)CC[C@@H]1[C@]32OO4 | 0.00279 µg/mL (≈ 0.0105 µM) | 0.00287 µg/mL (≈ 0.0108 µM) | – | – | 32 | 16 | – | – |
| C[C@@H]1CC[C@H]2[C@@H](C)C(=O)O[C@@H]3C[C@@]4(C)CC[C@@H]1[C@]32OO4 | 0.0126 µg/mL (≈ 0.045 µM) | 0.0388 µg/mL (≈ 0.138 µM) | – | – | 23.3 | 11 | 0.02 µg/mL (≈ 0.0713 µM) | 0.006 µg/mL (≈ 0.0214 µM) |
| C[C@@H]1CC[C@H]2[C@@H](C)C(=O)O[C@@H]3O[C@@]4(C)CC[C@@H]1[C@]32OO4 [ARTEMISININ] | 0.00048 µg/mL (≈ 0.0017 µM) | 0.00097 µg/mL (≈ 0.00344 µM) | – | – | 100 | 100 | 0.0022 µg/mL (≈ 0.00779 µM) | 0.0014 µg/mL (≈ 0.00496 µM) |
